Test results published in ChEMBL document CHEMBL4513216, “Probing the Open Global Health Chemical Diversity Library for Multistage-Active Starting Points for Next-Generation Antimalarials” (ACS Infect Dis, 2020).

experiment: Toxicity liver stage against HepG2, at 10uM; type: cell-based; design: test concentration 10 uM, cell line HepG2-A16-CD81EGFP; settings: human, HepG2-A16-CD81EGFP cells; read-out: INHIBITION
How it was run: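 Uninfected HepG2-A16-CD81EGFP cells, 3 × 10^3 per well, 1536-well, plated on prespotted compound at 10 μM final, parasite-free screening media added to match infected plates; puromycin 10 μM positive, DMSO 0.5% negative; run in parallel with 48 h PbLuc assay at 37 °C, 5% CO2; viability by CellTiter-Glo luminescence, normalized to controls.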

Row | SMILES | cytotoxicity at 10 µM
1 | COc1cc(OC)cc(C2NC(=O)CN2Cc2ccc(Br)cc2)c1 (centres undefined) | -6.67%
2 | CN(C)c1nc(N)nc(CN2CCC(c3nc4ccccc4o3)CC2)n1 | -6.9%
3 | COc1ccccc1CN1C[C@@H](F)[C@@H](OCc2nc3ccccc3[nH]2)C1 | 9.55%
4 | CCNC(=O)N1CC[C@H]2CC(=O)N(CCN3CCNC3=O)CC[C@H]2C1 | 2.22%
5 | COc1cccc(Oc2nc(C)c(C(=O)O)s2)c1OC | 1.96%
6 | N#Cc1nc(COc2ccc3c(c2)OCO3)oc1N1CCCC1 | -42.7%
7 | Cc1ccc(S(=O)(=O)c2ncccc2CN2CCCCC2)cc1 | -47.6%
8 | CC(C)CCn1cc(C(=O)NC2CCS(=O)(=O)C2)c2ccccc2c1=O (centres undefined) | -3.68%
9 | O=C(C1CCCO1)N1CCCn2c(nnc2Cn2cccn2)C1 (centres undefined) | 16.6%
10 | CCC(=O)N1CCc2nc(N3CCOCC3)nc(N(C)C)c2CC1 | 28.9%
11 | COCCCN1CC2(CCCCN2C(=O)COC)CC1=O (centres undefined) | 2.5%
12 | CC(C)OC[C@H]1CCC[C@]12CN(S(=O)(=O)c1cccs1)CCO2 | -1.52%
13 | Cn1cc(CN2CCc3ncnc(C4CCOC4)c3CC2)cn1 (centres undefined) | -7.46%
14 | COCC(=O)N1CCN(C(=O)NC(C)C)CC2(CC(=O)N(C)C2)C1 (centres undefined) | 1.76%
15 | CCC(CC)C(=O)N1CCc2nc(N3CCCC3)nc(C)c2CC1 | 1.79%
16 | COc1ccc(CN2Cc3cnn(C)c3C(COCC3CC3)C2)cc1 (centres undefined) | 14.5%
17 | CCOc1cccc2c1OCC(=O)N(c1ccc(N(C)C)cc1)C2 | 4.28%
18 | CC(=O)Nc1ncc(-c2ccc(C)cc2)[nH]1 | -4.63%
19 | CN1CCC(Cc2cnc3ccccc3c2)C1 (centres undefined) | 1.42%
20 | COCCNC(=O)c1cc(S(=O)(=O)N2CCCCCC2)cs1 | -14.8%
21 | CNc1ccc(CC2CCCN(C(=O)c3cccc(C)n3)C2)nn1 (centres undefined) | -12.3%
22 | Cc1ncsc1C(=O)N1CCC(O)(CN2CCc3ccccc3C2)C1 (centres undefined) | -8.11%

Row | SMILES | cytotoxicity at 10 µM
23 | CC(=O)N1CCCC1c1cc(N2CCN(CC3CC3)CC2)cc(C)n1 (centres undefined) | -2.14%
24 | CC(C)CSCCN1CCN(S(C)(=O)=O)CC1 | -3.66%
25 | CCCOc1ccc(CN)c(OC(F)F)c1 | -41.7%
26 | CC(C)(C)C(=O)NCC(=O)Nc1cccnc1 | -4.96%
27 | Cc1[nH]nc2ncc(C(=O)N3CCN(C(C)(C)C)CC3)cc12 | -4.36%
28 | N#Cc1cccnc1Nc1ccc(N2CCC(C(N)=O)CC2)cc1 | -40.1%
29 | CN1N=C(C(=O)NCCc2ccc(OC3CCCC3)cc2)CCC1=O | -1.52%
30 | Cc1cc(CNC(=O)NCCCC(=O)N2CCc3ccccc32)no1 | 5.02%
31 | OC1(CNCc2ccc(F)c(C(F)(F)F)c2)CCSCC1 | 5.1%
32 | COCCOc1ncccc1C(=O)N(C)c1nccs1 | -44.1%
33 | COc1ncccc1NC(=O)N1CCOCC1C (centres undefined) | -4.86%
34 | CC(c1ncc(C(C)(C)C)o1)N1CCN(Cc2ccncc2)CC1 (centres undefined) | -12.3%
35 | CCOC(=O)CCCN1CCCC(C(=O)Nc2ccc(Cl)cn2)C1 (centres undefined) | 2.69%
36 | Cc1nc(C(=O)N(CC2CCCO2)c2ccncc2)cs1 (centres undefined) | -7.3%
37 | CCOc1ncccc1CNC(=O)N1CCCC1c1cccs1 (centres undefined) | 4.93%
38 | CC(C)(C)c1noc(CCC(=O)N2CCN(Cc3ccc(Cl)s3)CC2)n1 | 3.36%
39 | Cn1cnc2c1CCN(Cc1nc(-c3ccco3)no1)C2 | 0.887%
40 | Cc1nc(C2CCCN2Cc2cc(Cl)c3c(c2)OCCO3)no1 (centres undefined) | 7.1%
41 | Cc1noc(CCNS(=O)(=O)N2CCCC2c2ccco2)n1 (centres undefined) | -6.43%
42 | CCN(Cc1noc(C(C)C)n1)Cc1ccc(C#N)cc1F | -2.48%
43 | Cc1cccc2c1NC1(CCCC1)NC2=O | -48.5%
44 | Cc1ccccc1OCCC(=O)OC(C)C(=O)Nc1sccc1C(N)=O (centres undefined) | 19.4%

Row | SMILES | cytotoxicity at 10 µM
45 | c1cc2c(cc1C1CCCN1Cc1nnnn1C1CC1)OCCO2 (centres undefined) | -25.7%
46 | O=C(c1cccs1)N1CCC2(CC1)CCN(S(=O)(=O)C1CC1)CC2 | -106%
47 | CS(=O)(=O)NCc1nnc2n1CCN(Cc1cccnc1)C2 | -70.9%
48 | c1cnc(NCC2Cn3nnc(-c4ccsc4)c3CO2)nc1 (centres undefined) | -73.3%
49 | CNCC(=O)Nc1cccc(-c2cnc(NCCS(C)(=O)=O)nc2)c1 | -1.31%
50 | O=C(CC1CCCC1)N[C@H]1CN(Cc2c[nH]cn2)C[C@@H]1C1CC1 | -54.7%
51 | CCCN(Cc1ccccn1)Cc1ccccc1OC | -43.3%
52 | CNC(=O)[C@@H]1C[C@@H](N)CN1c1nc(N2CCCC2)nc(C)c1C | -7.82%
53 | Cc1cc(C)c2nc(C)cc(C(=O)NCc3csc(N(C)C)n3)c2c1 | 13.5%
54 | CCN1CCC(CNS(=O)(=O)N2CCc3ccccc3C2)C1 (centres undefined) | -15.4%
55 | CC(C)c1ncc(CN2C[C@@H](CN3CCCC3)[C@@H](CO)C2)cn1 | -7.3%
56 | COc1ccccc1-n1nc(-c2ccco2)n(CC(=O)NC(C)C)c1=O | 2.57%
57 | CC(=O)N1CCc2c(nc(N(C)C)nc2NCCC2CCCCO2)C1 (centres undefined) | 5.22%
58 | O=C(NCCn1cccn1)Nc1cc(C(=O)N2CCOCC2)ccc1Cl | -46.6%
59 | NC(=O)C1CCN(CC(=O)NCCn2cc(Cl)cn2)CC1 | -50%
60 | O=C(c1cccnc1SC/C=C/c1ccccc1)N1CC[C@H](O)C1 | -9.66%
61 | O=C(O)c1cc(-n2cc3c(n2)CCC3)cc(S(=O)(=O)N2CCOCC2)c1 | -7.95%
62 | Cc1nc(CN(C)Cc2cn[nH]c2-c2ccc(F)cc2)c[nH]1 | -17.8%
63 | Cc1nonc1C1CCCN1C(=O)c1cc2n(n1)CCCNC2 (centres undefined) | -7.73%
64 | CC(O)C(=O)N1CCN(c2ccccc2Cl)C(=O)C1 (centres undefined) | -1.59%
65 | Clc1cccnc1N1CCC(C2CCN(Cc3cccnc3)CC2)C1 (centres undefined) | 2.92%
66 | Cc1nc2c(c(N(C)C)n1)CCN(C(=O)CN1CCC(O)CC1)C2 | 3.6%

Row | SMILES | cytotoxicity at 10 µM
67 | Cc1ccc2cc(CN(C)Cc3ccccn3)c(=O)[nH]c2c1 | 3.08%
68 | CCN(C)C(=O)c1cccc(S(=O)(=O)NCCc2nc(C)cc(=O)[nH]2)c1 | -39.9%
69 | CN1CCCC2(CCN(C(=O)Cc3cc4c(cc3Cl)OCCO4)C2)C1=O (centres undefined) | 10.1%
70 | O=C(Cn1c(=O)n(Cc2ccco2)c2ncccc21)Nc1ccccn1 | 0.822%
71 | Nc1nc2nc(C3CCCN(C(=O)c4cscn4)C3)ccc2s1 (centres undefined) | -1.44%
72 | CC(C)c1nnc2n1CCN(C(=O)c1cc3cc(F)ccc3[nH]1)C2 | 3.98%
73 | COc1ccc(OC2CCN(Cc3ccn(C)c(=O)c3)CC2)cc1 | -5.25%
74 | CCc1csc(C2CCCN(C(=O)c3ncccn3)C2)n1 (centres undefined) | -1.92%
75 | COc1ccc(-c2nnc(CN3CCCC3Cn3cncn3)o2)cc1 (centres undefined) | 3.02%
76 | Cc1cnn(C2CN(CC(=O)NCCc3cccs3)C2)c1 | -3.92%
77 | Cc1nc(C)n(CC2CN(Cc3cccc(OC(C)C)c3)CCO2)n1 (centres undefined) | -5.44%
78 | CC(C)(C)c1ncc(C(=O)NCCNC(=O)Cc2ccccc2)s1 | -6.44%
79 | COCCN1CCC(CNC(=O)C2(c3ccccc3)CCC2)C1 (centres undefined) | -5.36%
80 | c1ccc2oc(CCCN3CCCC(Cn4cncn4)C3)nc2c1 (centres undefined) | -27.8%
81 | COc1ccc(Cl)cc1NCC(=O)NCCNc1ncccn1 | -9.24%
82 | CC(C(=O)N1CCC(Nc2cccnn2)CC1)n1cccn1 (centres undefined) | -9.17%
83 | COc1ccc(NC(=O)C2CC(=O)N(C)C2)cn1 (centres undefined) | -16.5%
84 | Cc1cc(C)n(CC2CCCN2CC(=O)N(C)Cc2ccc(C)o2)n1 (centres undefined) | -15.4%
85 | Cc1cnn(CCC(=O)N2CCCC(c3cc(C)[nH]n3)C2)c1 (centres undefined) | -23.6%
86 | Cn1cnnc1C1CCCN(C(=O)COCc2ccccc2)C1 (centres undefined) | -18.1%
87 | CC(C)COC(C)C(=O)NCc1ccc(-n2cncn2)nc1 (centres undefined) | -5.65%
88 | CSCC(=O)N1CCCC(n2ccnc2C(C)C)C1 (centres undefined) | -18.2%

Row | SMILES | cytotoxicity at 10 µM
89 | CNS(=O)(=O)c1cccc(CNc2cc(C(F)(F)F)ccn2)c1 | -6.85%
90 | CCN1CCC2(CC1)OCCN2C(=O)c1ccc(OC)c(Cl)c1 | 9.55%
91 | CCn1ncc2c1CN(C(=O)c1cscn1)CC2COC (centres undefined) | -79.1%
92 | O=C(C1CCCC1)N1C[C@@H](c2ccsc2)[C@@H]2CN(C3CCCC3)CC[C@@H]21 | 4.79%
93 | O=c1ccc2c([nH]1)CCC(NCc1ccc(F)cc1)C2 (centres undefined) | -1.87%
94 | COc1cccc(CC(=O)N2CC[C@@H]3[C@H](CC2)N(C)CCS3(=O)=O)c1 | 3.68%
95 | CC(C)CN1CCc2[nH]nc(C(=O)N3CCCC3)c2C1 | -98.9%
96 | Cc1cc(CN2C[C@@H]3COC[C@]3(CNC(=O)N(C)C)C2)no1 | -71.4%
97 | Cc1cccc(CN2C(=O)CO[C@@H]3CN(Cc4cnn(C)c4)C[C@H]32)c1 | 1.1%
98 | Cc1ccc(CN2CCc3onc(C(=O)NC(C)C)c3C2)o1 | 11.5%
99 | Cc1sc(Br)cc1S(=O)(=O)NCCN | -6.69%
100 | Cc1oncc1C(=O)N1CCOCC2(CCN(c3ccccn3)C2)C1 (centres undefined) | -68.3%
101 | CCc1ccc(CN2CCC3(CC2)CC(N2CCN(C)CC2)CO3)cc1 (centres undefined) | -2.88%
102 | Cc1ccc(C(=O)N2CCn3cnc(COCC4CC4)c3C2)cn1 | 4.03%
103 | Cc1cc(CN2C[C@@H]3COC[C@H](C(=O)N4CCCCO4)[C@@H]3C2)oc1C | -74.1%
104 | CNC(=O)[C@@H](CC(C)C)N1CCC[C@H]1C(=O)N(C)Cc1cccnc1 | 3.95%
105 | Cc1cccc(S(=O)(=O)N2C[C@@H]3C[C@H](C(=O)NCC(C)C)[C@H](C2)O3)c1 | 6.53%
106 | C=C1C(C)(C)[C@@H]2CC[C@]1(C(=O)N1CCC(Cn3cc(CO)nn3)CC1)C2 | -6.01%
107 | CC(C)NC(=O)NCC1(COc2cnccn2)C[C@@H](O)[C@@H](O)C1 (some centres undefined) | -9.85%
108 | c1ccc(CN2C[C@@H]3CC[C@H]2CN(Cc2nnc(C4CC4)o2)C3)cc1 | -22.4%
109 | CCc1cc(N[C@@H]2C[C@@H]3CC[C@H]2C3)n2nccc2n1 | -2.24%
